Sampled rows, rich in hits. Any-hit rate of the full collection: about 1.1%.
DAGLB inh = blocks human DAGLB lipase activity | HEK293T DAGLB membrane lysate, EnzChek fluorogenic substrate | Q8NCG7 | inhibition, % at 5.17 µM | actives 0.059% (n = 340,000); in the data active means inhibition above about 34%
MT1-MMP act inh = MT1-MMP (human) activation inhibition | P50281 | HT1080 RFP-PRO-GFP cells, GFP/RFP ratio fluorescence, overnight; percent of plate control window, DMSO zero | GFP/RFP ratio change, % at 20 µM | actives 0.061% (n = 360,000) | AID 651647;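 active means GFP/RFP ratio change of at least 30% with cell ATP level not reduced by more than half and red fluorescence within 50% of control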
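system = RFP-PRO-GFP reporter HT1080 cells | dosing = 20 µM single dose, 1% DMSO | timing = overnight cell settling, then overnight compound exposure, 37 °C, 5% CO2 | read-out basis = GFP/RFP fluorescence ratio | controls = DMSO and RFP-L50D-GFP cell wells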
NR2E3 ag-1 = agonists of human NR2E3 nuclear receptor; actives 0.35% (n = 360,000); inhibition of corepressor binding, % at 3.98 µM; Q9Y5X4; CHO-S Gal4-NCOR/VP16-NR2E3 two-hybrid, luciferase;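 active means inhibition above the mean of all tested compounds plus 3 SD, cut at about 70% in these data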;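 further: higher means lower luciferase signal from less NR2E3 corepressor binding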
Target sequence (Q9Y5X4 whole entry, looked up, the tested form may be a part): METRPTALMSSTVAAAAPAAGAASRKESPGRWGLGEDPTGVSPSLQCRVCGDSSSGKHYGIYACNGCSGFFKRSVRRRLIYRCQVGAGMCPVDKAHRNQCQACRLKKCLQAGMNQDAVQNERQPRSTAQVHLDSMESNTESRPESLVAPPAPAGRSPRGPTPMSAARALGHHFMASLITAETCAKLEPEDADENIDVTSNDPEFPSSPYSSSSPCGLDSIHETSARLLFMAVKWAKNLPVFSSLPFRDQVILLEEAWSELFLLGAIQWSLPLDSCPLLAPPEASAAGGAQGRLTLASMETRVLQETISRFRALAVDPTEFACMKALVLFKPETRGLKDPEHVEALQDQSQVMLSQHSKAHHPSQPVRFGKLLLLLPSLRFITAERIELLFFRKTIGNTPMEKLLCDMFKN
Vif inh = blocks HIV Vif function | HEK293T cells, Vif self-association by quenched fluorescence, imaging, 24 h | inhibition, % at 7.49 µM | actives 0.35% (n = 340,000) | AID 602346; in the data active means inhibition above about 50%, passing the limit was not always enough; inconclusive means no clear call, values can overlap the other calls; inactive means below about 31%
NR2E3 ag-2 = NR2E3 (human) agonism. GST-NR2E3/biotin-RetCOR TR-FRET, 1536-well. inhibition of corepressor binding, % at 4.78 µM. actives 0.12% (n = 320,000). AID 2300;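 active means percent inhibition above the cutoff of mean plus 3 SD of all tested compounds, set per screening campaign, cut at about 20% in these data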
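Format: 1536-well format; test system: GST-NR2E3 and biotin-RetCOR proteins; read-out basis: percent inhibition of TR-FRET ratio; timing: 5 h incubation at 4 °C; detection: time-resolved FRET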
core dimer inh = HCV core protein dimerization inhibition; actives 0.33% (n = 300,000); TR-FRET GST/Flag-core106 dimerization, 1536-well; inhibition, % at 5 µM;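 active means inhibition above the mean of all tested compounds plus 3 SD, set per screening campaign, cut at about 45% in these data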
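Assay system – GST-tagged and Flag-tagged HCV core protein residues 1-106 · Quantity – core106 proteins, GST 13.5 nM and Flag 17 nM · Benchmarks – unlabelled core106 and no-GST-core106 wells · Read-out basis – percent inhibition of core106 dimerization signal · Detection – time-resolved FRET, ex 340 nm, em 617 and 671 nm · Schedule – 4 h at 22.5 °C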
NR2E3 ag confirm = confirmation of human NR2E3 agonists. inhibition, % at 3.98 µM. actives 51% (n = 2,300). shares compounds with NR2E3 ag-1. CHO-S mammalian two-hybrid NR2E3-NCOR, luciferase luminescence. AID 624378;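 active means average inhibition above a cutoff equal to the mean inhibition of all tested compounds plus one SD, cut at about 70% in these data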
GAL4-VP16 luc = GAL4-VP16 reporter inhibition in NR2E3 agonist counterscreen; CHO-S GAL4-VP16 luciferase reporter, luminescence; actives 29% (n = 2,300); shares compounds with NR2E3 ag-1; inhibition, % at 3.98 µM;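 active means mean inhibition above a cutoff equal to the average over all tested compounds plus one standard deviation, cut at about 70% in these data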;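 further: luciferase from a UAS reporter driven by GAL4-VP16 transactivation; higher means less reporter light so more repression of VP16 activity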
Each line names hits and unclear results; the compound was inactive in the other large screens (follow-up assays come after a bar, where shown).

O=C(COc1ccccc1[N+](=O)[O-])N/N=C/C=C/c1ccco1	none
CCOC(=O)c1cc(-c2ccccc2)sc1NC(=O)C(C)(C)C	none
O=C(Nc1cccc(NC(=O)c2c(F)cccc2F)n1)c1c(F)cccc1F	none | NR2E3 ag confirm 79.4 | GAL4-VP16 luc inactive
COc1ccc(C(C#N)N2N=C(c3ccccc3)CC2c2ccccc2)cc1OC (stereo unspecified)	none
O=C(O)CCSc1nnc(-c2ccc3c(c2)OCO3)o1	none | NR2E3 ag confirm inactive | GAL4-VP16 luc inactive
CCOc1ccccc1CNc1ncnc2ccc(-c3c(C)noc3C)cc12	NR2E3 ag-1 82 (no result: core dimer inh) | NR2E3 ag confirm 81 | GAL4-VP16 luc inactive
CSc1ccccc1C(=O)NCCCn1ccnc1	none
Cc1ccc(NC(=O)COc2ccc(N(C)C(=O)C(C)(C)C)cc2)cc1S(=O)(=O)N1CCCCC1	none (no result: Vif inh, NR2E3 ag-2, core dimer inh) | NR2E3 ag confirm inactive | GAL4-VP16 luc inactive
Cc1ccc(S(=O)(=O)NCc2cn3ccccc3n2)c(C)c1	none
CCOC(=O)N1CCN(c2ccnc3cc(Cl)ccc23)CC1	none
CCC1(C)NC(=O)N(CC(=O)Nc2sc3c(c2C(=O)OC)CCCCC3)C1=O (stereo unspecified)	none
Cc1cccc(C)c1NC(=O)CNC(=O)c1ccccc1OCc1ccccc1	none
CCOC(=O)CCC(NC(=O)c1ccc(Nc2nc3ccccc3nc2C(=O)OCC)cc1)C(=O)OCC (stereo unspecified)	none (no result: NR2E3 ag-2, core dimer inh)
Cc1ccc(NC(=O)C2CCN(S(=O)(=O)c3ccc4c(c3)NC(=O)C(C)S4)CC2)cc1Cl (stereo unspecified)	NR2E3 ag-1 105 | NR2E3 ag confirm 98 | GAL4-VP16 luc 85
CC(C)c1ccc(C(C)NC(=S)NC2CCCCC2)cc1 (stereo unspecified)	none (no result: Vif inh, NR2E3 ag-2, core dimer inh) | NR2E3 ag confirm inactive | GAL4-VP16 luc inactive
O=Cc1ccc(OCC(=O)NC(=O)NC2CCCCC2)cc1	none
Cc1cc(N2CCN(C/C=C/c3ccccc3)CC2)n2ncnc2n1	none | NR2E3 ag confirm inactive | GAL4-VP16 luc inactive
O=C(Oc1ccnc2cc(Cl)ccc12)N1CCCCCC1	none | NR2E3 ag confirm inactive | GAL4-VP16 luc inactive
CC[C@@H](C(=O)[C@@H](C)[C@@H](O)[C@H](C)CCc1ccc(C)c(O)c1C(=O)O)[C@H]1O[C@](CC)([C@H]2CC[C@](O)(CC)[C@H](C)O2)C[C@@H]1C	NR2E3 ag-1 104 | NR2E3 ag confirm 98 | GAL4-VP16 luc 91
O=C(Nc1ccccc1)Nc1cc(Cl)cc(Cl)c1	none
CC(=O)c1ccc(OCC(=O)NC(=O)NC2CCCCC2)cc1	none | NR2E3 ag confirm inactive | GAL4-VP16 luc inactive
CC(C)(C)CCN1CCC(CN2CCNC2=S)CC1	none (no result: NR2E3 ag-2, core dimer inh)
O=C(NNc1ccnc2cc(Cl)ccc12)C1CCCCC1	none | NR2E3 ag confirm 97 | GAL4-VP16 luc 87
CCn1c(SCC(=O)N(C)Cc2ccc(OC)c(F)c2)nc2cc(S(N)(=O)=O)ccc21	none
O=C(Nc1nccs1)c1ccc(S(=O)(=O)NCC2CCCCC2)cc1	none | NR2E3 ag confirm inactive | GAL4-VP16 luc inactive
COc1nc(NCCO)nc(Nc2ccccc2F)n1	none
Cc1csc2c(N3CCN(S(=O)(=O)c4ccc(Cl)cc4)CC3)ncnc12	none
O=C(NCC(c1ccco1)N1CCCC1)c1ccc(Cl)c(S(=O)(=O)N2CCc3ccccc32)c1 (stereo unspecified)	none (no result: core dimer inh) | NR2E3 ag confirm inactive | GAL4-VP16 luc inactive
COC(=O)c1ccccc1NC(=O)CN1CCC(n2nnc3cc(C(F)(F)F)ccc32)CC1	none
C=CCN(CC=C)C(=S)NC(=O)c1ccc([N+](=O)[O-])cc1	none | NR2E3 ag confirm inactive | GAL4-VP16 luc inactive
COCCN(C(=O)COC(=O)CCc1c[nH]c2ccccc12)c1c(N)n(Cc2ccccc2)c(=O)[nH]c1=O	none
COc1ccc(C(=O)OCC(=O)c2ccc[nH]2)c(OC)c1	none (no result: NR2E3 ag-2, core dimer inh)
Cc1cccc(NC(=O)c2cc(S(=O)(=O)N(C)c3ccc(F)cc3)ccc2Cl)n1	none (no result: Vif inh)
CN(C)c1nc2c(N)ncnc2n1C1OC(CO)C(O)C1O (stereo unspecified)	none (no result: NR2E3 ag-2, core dimer inh)
Cc1ccc2c(c1)[nH]c1c(N3CCN(Cc4ccccc4)CC3)ncnc12	none | NR2E3 ag confirm 86 | GAL4-VP16 luc 74
Cc1ccc2oc(/N=C(\N)NC(=O)C(C)(C)C)nc2c1	NR2E3 ag-1 91 | NR2E3 ag confirm 92 | GAL4-VP16 luc inactive
CN(C)c1ncnc2c1ccn2C1OC(CO)C(O)C1O (stereo unspecified)	Vif inh inconclusive (no result: NR2E3 ag-2, core dimer inh) | NR2E3 ag confirm 72.1 | GAL4-VP16 luc inactive
Cc1cc(Cl)ccc1OC(C)C(=O)Nc1ccc(C(=O)Nc2ccccc2C(=O)O)cc1 (stereo unspecified)	none | NR2E3 ag confirm inactive | GAL4-VP16 luc inactive
C=CCn1c(SCc2ccc(C(=O)Nc3ccccc3)cc2)nnc1-c1ccccc1	none
CCCc1ccc2oc(C(=O)N(C)Cc3nccs3)c(C)c2c1	none
CCc1ccc(N2CC(C(=O)Nc3ccccc3N3CCCC3)CC2=O)cc1 (stereo unspecified)	none (no result: Vif inh, NR2E3 ag-2, core dimer inh)
Cc1cccc(CCN(C(=O)c2csnn2)C(C(=O)NC2CCCC2)c2ccco2)c1 (stereo unspecified)	none
O=c1[nH]cnc2c1ncn2C1OC(CO)CC1F (stereo unspecified)	none (no result: DAGLB inh, NR2E3 ag-2, core dimer inh)
Cc1ccc(S(=O)(=O)Nc2cccc3cccnc23)c([N+](=O)[O-])c1	NR2E3 ag-1 76 | NR2E3 ag confirm inactive | GAL4-VP16 luc inactive
CCOC(=O)Cn1ccc2cc(S(=O)(=O)N3CCCC3)ccc21	none (no result: Vif inh, NR2E3 ag-2, core dimer inh)
COCCn1c(C)c(C)c2c(NCCc3ccccc3)ncnc21	none (no result: NR2E3 ag-2, core dimer inh) | NR2E3 ag confirm inactive | GAL4-VP16 luc inactive
CN(C)S(=O)(=O)N1CCC(Oc2ccc(C(=O)NC3CCCCC3)cc2)CC1	none
CC1=C(/C=C/C(C)=C/C=C/C(C)=C\C(=O)O)C(C)(C)CCC1	none
CC(C)C(Sc1nc(-c2ccccc2)cc(-c2ccccc2)c1C#N)C(=O)O (stereo unspecified)	none | NR2E3 ag confirm inactive | GAL4-VP16 luc inactive
CCN(CC)C(=O)C1CCN(S(=O)(=O)c2ccc3oc4ccccc4c3c2)CC1	NR2E3 ag-1 77 (no result: Vif inh) | NR2E3 ag confirm inactive | GAL4-VP16 luc inactive

Screening data (PubChem)
